# Where two headings read alike, the source gives them in different places.
# Assays:
# [1] = type: in vivo, human; settings: for Serum concentration, mean: trough
# In short: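 mRCC patients recruited prospectively (March 2020–January 2022) on oral sunitinib, 2 weeks on/1 week off, with physician-set dose. Blood (5 mL) was drawn at outpatient visits 7–14 days into each cycle, 24 h post-dose or just before the next dose. It was spun at 1,500 ×g, 4 °C, 10 min, and the serum stored at -25 °C. Parent drug, N-desethyl and N-oxide were quantified by LC-MS/MS (LLOQ 2.5, 2.5, 0.1 ng/mL). Concentration/dose ratios were correlated with treatment duration by Pearson.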
# [2] = Adverse events in mRCC patients receiving long-term sunitinib; type: in vivo, human
# [3] = population pharmacokinetic analysis, patient weighing 100 kg; cited from earlier work
# [4] = Pt1, maintenance dose 25 mg, 421–630 days after initiation
# [5] = Pt1, maintenance dose 25 mg, 631–840 days after initiation
# [6] = Pt1, maintenance dose 25 mg, 841–1050 days after initiation
# [7] = Pt1, maintenance dose 25 mg, 1051–1260 days after initiation
# [8] = Pt1, maintenance dose 25 mg, 1261–1470 days after initiation
# [9] = Pt2, maintenance dose 25 mg, 631–840 days after initiation
# [10] = Pt2, maintenance dose 25 mg, 841–1050 days after initiation
# [11] = Pt3, maintenance dose 25 mg, 1051–1260 days after initiation
# [12] = Pt3, maintenance dose 25 mg, 1261–1470 days after initiation
# [13] = Pt3, maintenance dose 25 mg, 1471–1680 days after initiation
# [14] = Pt3, maintenance dose 25 mg, 1681–1890 days after initiation
# [15] = Pt4, maintenance dose 25 mg, 1891–2100 days after initiation
# [16] = Pt5, maintenance dose 37.5 mg, 1261–1470 days after initiation
# [17] = Pt5, maintenance dose 37.5 mg, 1471–1680 days after initiation
# [18] = Pt5, maintenance dose 37.5 mg, 1681–1890 days after initiation
# [19] = Pt6, maintenance dose 50 mg, 0–210 days after initiation
# [20] = Pt6, maintenance dose 50 mg, 211–420 days after initiation
# [21] = Pt6, maintenance dose 50 mg, 421–630 days after initiation
# [22] = Pt7, maintenance dose 25 mg, 0–210 days after initiation
# [23] = after follow-up, sunitinib C/D decreased group (n=3)
# [24] = after follow-up, sunitinib C/D non-decreased group (n=4)
# [25] = baseline, sunitinib C/D decreased group (n=3)
# [26] = baseline, sunitinib C/D non-decreased group (n=4)
# [27] = sunitinib C/D decreased group (n=3)
# [28] = sunitinib C/D non-decreased group (n=4)
SMILES,Pearson's correlation coefficient r between C/D ratio and treatment duration ([1]; Pt1),"Serum concentration, mean [1, 4]","Serum concentration, mean [1, 5]","Serum concentration, mean [1, 6]","Serum concentration, mean [1, 7]","Serum concentration, mean [1, 8]",Pearson's correlation coefficient r between C/D ratio and treatment duration ([1]; Pt2),"Serum concentration, mean [1, 9]","Serum concentration, mean [1, 10]","Serum concentration, mean [1, 11]","Serum concentration, mean [1, 12]","Serum concentration, mean [1, 13]","Serum concentration, mean [1, 14]","Serum concentration, mean [1, 15]","Serum concentration, mean [1, 16]","Serum concentration, mean [1, 17]","Serum concentration, mean [1, 18]","Serum concentration, mean [1, 19]","Serum concentration, mean [1, 20]","Serum concentration, mean [1, 21]",other results
CCNCCNC(=O)c1c(C)[nH]c(/C=C2\C(=O)Nc3ccc(F)cc32)c1C [N-desethyl sunitinib],-0.282,9.0 ng/mL,11.0 ng/mL,10.4 ng/mL,9.6 ng/mL,6.9 ng/mL,-0.500,22.7 ng/mL,20.9 ng/mL,13.2 ng/mL,12.5 ng/mL,15.5 ng/mL,14.6 ng/mL,11.0 ng/mL,12.6 ng/mL,12.1 ng/mL,14.7 ng/mL,30.4 ng/mL,27.7 ng/mL,30.4 ng/mL,"Serum concentration, mean [1, 22]: 17.8 ng/mL; N-desethyl sunitinib/sunitinib concentration ratio, median (min–max) [1, 23]: 0.29 (0.26–0.63); N-desethyl sunitinib/sunitinib concentration ratio, median (min–max) [1, 24]: 0.30 (0.16–0.54); N-desethyl sunitinib/sunitinib concentration ratio, median (min–max) [1, 25]: 0.28 (0.23–0.46); N-desethyl sunitinib/sunitinib concentration ratio, median (min–max) [1, 26]: 0.30 (0.19–0.44)"
"CC[N+]([O-])(CC)CCNC(=O)c1c(C)[nH]c(/C=C2\C(=O)Nc3ccc(F)cc32)c1C [Sunitinib N-oxide, sunitinib N-oxide]",-0.756,0.68 ng/mL,0.59 ng/mL,0.40 ng/mL,0.29 ng/mL,0.10 ng/mL,-0.838,1.10 ng/mL,0.71 ng/mL,0.99 ng/mL,0.58 ng/mL,0.53 ng/mL,0.32 ng/mL,1.35 ng/mL,0.56 ng/mL,0.57 ng/mL,0.36 ng/mL,0.56 ng/mL,0.55 ng/mL,0.17 ng/mL,"Pearson's correlation coefficient r between C/D ratio and treatment duration ([1]; Pt6): -0.752; Serum concentration, mean [1, 22]: 0.24 ng/mL; Sunitinib N-oxide/sunitinib concentration ratio, median (min–max) [1, 23]: 0.004 (0.004–0.009); Sunitinib N-oxide/sunitinib concentration ratio, median (min–max) [1, 24]: 0.006 (0.004–0.029); Sunitinib N-oxide/sunitinib concentration ratio, median (min–max) [1, 25]: 0.013 (0.010–0.021); Sunitinib N-oxide/sunitinib concentration ratio, median (min–max) [1, 26]: 0.016 (0.014–0.026)"
"CCN(CC)CCNC(=O)c1c(C)[nH]c(/C=C2\C(=O)Nc3ccc(F)cc32)c1C [Sunitinib, sunitinib, reference compound]",-0.608,44.0 ng/mL,48.3 ng/mL,41.2 ng/mL,33.1 ng/mL,26.2 ng/mL,-0.555,86.7 ng/mL,73.5 ng/mL,59.5 ng/mL,54.9 ng/mL,64.1 ng/mL,54.1 ng/mL,54.5 ng/mL,42.2 ng/mL,44.7 ng/mL,39.4 ng/mL,71.0 ng/mL,65.8 ng/mL,37.5 ng/mL,"Pearson's correlation coefficient r between C/D ratio and treatment duration ([1]; Pt6): -0.590; Serum concentration, mean [1, 22]: 31.1 ng/mL; Patients with grade 2 or higher anorexia ([2]; all 7 patients, five patients): 71.4%; Patients with anorexia (any grade) ([2]; all 7 patients, six patients): 85.7%; Anorexia Grade 0, number of patients [2, 27]: 1 n; Anorexia Grade 1, number of patients [2, 27]: 0 n; Anorexia Grade 2, number of patients [2, 27]: 1 n; Anorexia Grade 3, number of patients [2, 27]: 1 n; Diarrhea Grade 0, number of patients [2, 27]: 2 n; Diarrhea Grade 1, number of patients [2, 27]: 1 n; Anorexia Grade 0, number of patients [2, 28]: 0 n; Anorexia Grade 1, number of patients [2, 28]: 1 n; Anorexia Grade 2, number of patients [2, 28]: 2 n; Anorexia Grade 3, number of patients [2, 28]: 1 n; Diarrhea Grade 0, number of patients [2, 28]: 2 n; Diarrhea Grade 1, number of patients [2, 28]: 2 n; Maximum variation in Vd/F [3]: 14%"

# From paper PMC11671551 (Cancer Chemotherapy and Pharmacology, 2024)
